# IMP-1 inh-1: blocks Pseudomonas aeruginosa IMP-1 metallo-beta-lactamase. purified IMP-1, nitrocefin hydrolysis, epi-absorbance fluorescence. inhibition, % at 5.6 µM. 290,000 compounds, 0.45% hits. AID 1556;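 active means inhibition above the mean plus 3 SD of all compounds in the same screening run, cut at about 4.5% in these data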;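 further: 0% = IMP-1 with DMSO and 100% = DMSO wells lacking enzyme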
#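 Assay system: purified recombinant IMP-1 beta-lactamase. Input: IMP-1 0.2 nM before substrate addition. Buffer or medium: Zinc- and detergent-supplemented HEPES buffer, pH 7.1. Schedule: 25 °C, 15 min preincubation, 25 min reaction. Signal: Epi-absorbance fluorescence, 480 nm excitation, 530 nm emission. Evaluation: percent inhibition from optical density relative to buffer-blank wells.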
# UBC9 SUMO inh: SUMOylation inhibition; P63279; inhibition, % at 35 µM; HTRF SUMOylation assay, SAE1/SAE2 + UBC9, in vitro; 290,000 compounds, 0.36% hits; in the data active means inhibition above about 50%, passing the limit was not always enough
# Target sequence (P63279 whole entry, looked up): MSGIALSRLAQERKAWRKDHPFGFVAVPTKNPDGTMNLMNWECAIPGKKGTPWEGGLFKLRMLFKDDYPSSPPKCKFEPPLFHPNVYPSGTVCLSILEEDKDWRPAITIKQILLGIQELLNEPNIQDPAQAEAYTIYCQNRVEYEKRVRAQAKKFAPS
# VIM-2 inhibitor: blocks Pseudomonas aeruginosa VIM-2 metallo-beta-lactamase; 290,000 compounds, 0.89% hits; inhibition, % at 5.6 µM; purified VIM-2, nitrocefin hydrolysis, epi-absorbance fluorescence;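 active means inhibition above the mean of all tested compounds plus 3 SD, cutoff set per screening run, cut at about 7.5% in these data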;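 further: red hydrolysis product quenches plate fluorescence so inhibitors raise well fluorescence; 0% = enzyme with DMSO and 100% = DMSO without enzyme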
# DNA FID counter-1: displaces DNA intercalator in HCV helicase counter-screen; 290,000 compounds, 0.17% hits; DNA fluorescent intercalator displacement, fluorescence; inhibition, % at 7.9 µM;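 further: 0% = vehicle and 100% = reference compound; higher means more ethidium bromide displaced from hairpin DNA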
# NS3 helicase inh: HCV NS3 helicase inhibition; inhibition, % at 10.9 µM; NS3 helicase DNA unwinding, Cy5 molecular beacon fluorescence; 290,000 compounds, 0.56% hits;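 active means inhibition above the mean of all tested compounds plus 3 SD, set per campaign, cut at about 35% in these data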;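 further: 0% = DMSO wells and 100% = thioflavine S control wells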
#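 Measured by: Cy5 fluorescence, 0 and 60 min reads / Assay system: NS3 helicase fragment of HCV / Control set: low DMSO, high thioflavine S at 110 µM / Times: 1 h reaction at 25 °C, ATP-initiated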
# IMP-1 inh-2: selectivity counter-screen for VIM-2 inhibitors: IMP-1 metallo-beta-lactamase inhibitors; inhibition, % at 5.6 µM; purified IMP-1, nitrocefin hydrolysis, epi-absorbance fluorescence; shares compounds with VIM-2 inhibitor; 1,300 tested, under 10 active; call rule not given here;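 further: 0% = enzyme with vehicle and 100% = vehicle without enzyme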
# VIM-2 FRET ctr: counter-screen for VIM-2 inhibitors: epi-absorbance artifacts via FRET | shares compounds with VIM-2 inhibitor | purified VIM-2, CCF2 FRET substrate hydrolysis | inhibition, % at 5.6 µM | 1,300 compounds, 23% hits | AID 1857;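 active means inhibition above the mean of all tested compounds plus 3 SD, cut at about 19% in these data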;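 further: 0% = VIM-2 plus DMSO and 100% = no enzyme wells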
# TEM-1 counter: TEM-1 inhibition, counter-screen for VIM-2 inhibitors. shares compounds with VIM-2 inhibitor. Purified TEM-1, nitrocefin hydrolysis, epi-absorbance fluorescence. inhibition, % at 5.6 µM. 1,300 compounds, 3% hits. AID 1866;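 active means inhibition above that campaign's mean inhibition plus 3 SD, cut at about 0.46% in these data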;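 further: 0% = TEM-1 with DMSO and 100% = TEM-1 with 100 µM potassium clavulanate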
# Target sequence (P62593 whole entry, looked up): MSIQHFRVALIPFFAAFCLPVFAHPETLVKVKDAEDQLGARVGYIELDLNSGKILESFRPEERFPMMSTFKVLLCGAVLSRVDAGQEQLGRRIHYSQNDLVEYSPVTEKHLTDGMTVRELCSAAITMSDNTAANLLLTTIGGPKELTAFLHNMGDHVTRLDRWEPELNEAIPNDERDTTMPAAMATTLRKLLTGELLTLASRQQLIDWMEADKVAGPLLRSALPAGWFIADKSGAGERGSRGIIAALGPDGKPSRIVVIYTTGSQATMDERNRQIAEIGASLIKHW
# VIM-2 confirm 2: confirmation of P. aeruginosa VIM-2 metallo-beta-lactamase inhibitors; shares compounds with VIM-2 inhibitor; purified VIM-2, nitrocefin hydrolysis, epi-absorbance; inhibition, % at 5.6 µM; 1,300 compounds, 96% hits; AID 2187;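 active means inhibition of the VIM-2 beta-lactamase enzyme above about 11% from the earlier first-round screen, limit read from the data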;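 further: 0% = VIM-2 with DMSO and 100% = buffer wells without enzyme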
# NS3 hel confirm: HCV NS3 helicase inhibition, confirmation assay; inhibition, % at 10.9 µM; 1,600 compounds, 31% hits; shares compounds with NS3 helicase inh; NS3 helicase DNA unwinding, Cy5 molecular beacon fluorescence; AID 1943;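 active means inhibition above the mean of all tested compounds plus 3 SD, cutoff set per campaign, cut at about 36% in these data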
# DNA FID counter-2: displaces DNA intercalator in HCV helicase counter-screen; inhibition, % at 7.9 µM; 1,600 compounds, 4% hits; shares compounds with NS3 helicase inh; DNA fluorescent intercalator displacement, fluorescence; AID 1945;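 further: 0% = vehicle and 100% = reference compound; higher means more displacement of ethidium bromide from the DNA hairpin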
# * hit, by the source's call; · = no result given. A selection: hits, their analogues and other compounds. The true share with any hit is near 2.1%. Unless noted, no stated cut-off is given here; in the data, active means inhibition above about 37%; inactive means the rest.
SMILES,IMP-1 inh-1,UBC9 SUMO inh,VIM-2 inhibitor,DNA FID counter-1,NS3 helicase inh,IMP-1 inh-2,VIM-2 FRET ctr,TEM-1 counter,VIM-2 confirm 2,others
CN1CCc2cc3c(c4c2[C@H]1[C@H](O)c1ccccc1-4)OCO3,-2,55,17*,97*,17,-3,-16,-4,24*,
CN(C)CCNc1ccc(-c2nn(C)c(=O)c3ccccc23)cc1[N+](=O)[O-],-4,6,79*,13,-8,-2,0,-5,83*,
CCOc1ccccc1C(=O)NC(C)c1ccc(-n2ccnc2)cc1 (stereo not given),-4,-1,26*,-23,7,-4,8,-7,34*,
CCn1c(-c2nn(-c3ccccc3)ccc2=O)n[nH]c1=S,-1,6,18*,3,-10,-3,34*,-6,23*,
Cc1ccccc1C(=O)NC(=S)Nc1ccccc1N1CCCC1,-4,43,15*,-5,7,-3,9,-8,5,
Cc1ccc(S(=O)(=O)N2CCOCCOCCOCCOCCOCC2)cc1,-2,6,-2,-24,13,·,·,·,·,
COc1ccc(OC)c(-c2nnc(SCC(=O)N3CCCC3)o2)c1,-3,-6,-1,-19,7,·,·,·,·,
Cn1c(N)c(C#N)c2c(c1=S)CSC(C)(C)C2,0,48,0,6,-1,·,·,·,·,
S=C(Nc1ccccc1)N1CCC(Cc2ccccc2)CC1,-3,-4,-4,-8,-6,·,·,·,·,
CCN(CC)S(=O)(=O)c1cc(NC(=O)C(C)OC(=O)c2[nH]c(C)c(C(C)=O)c2C)ccc1C (stereo not given),-2,1,2,-18,-14,·,·,·,·,
O=[N+]([O-])c1ccc(-n2cccn2)c(-c2nn[nH]n2)c1,-1,6,-1,2,-18,·,·,·,·,
Cc1ccccc1OCC(=O)N/N=C/c1ccc([N+](=O)[O-])o1,-2,7,-5,-18,35,·,·,·,·,
Cc1c(OC(C)C(=O)NCCCn2ccnc2)ccc2c3c(c(=O)oc12)CCC3 (stereo not given),-3,12,49*,0,-1,-2,-3,-8,64*,
Cc1c(Br)c(O)c(Br)c(O)c1/C=N/n1c(-c2ccccc2)n[nH]c1=S,-2,16,19*,-8,36*,-3,26*,-7,27*,NS3 hel confirm=70*;DNA FID counter-2=-4
CCOC(=O)N1CCN(C(=O)COC(=O)Cc2ccc(Cl)cc2)CC1,-2,16,-2,-19,6,·,·,·,·,
COc1cc(-c2nnc(CSc3nnc(Nc4ccc(Oc5ccccc5)cc4)s3)o2)cc(OC)c1OC,-5,-13,-4,-7,5,·,·,·,·,
Oc1c(Cl)cc(CN2CCCCC2)c2cccnc12,-2,-21,15*,-6,37*,-4,4,-6,17*,NS3 hel confirm=-8;DNA FID counter-2=7
Nc1nc2ccc(NC(=O)c3ccco3)cc2s1,-4,-11,-5,-6,2,·,·,·,·,
COc1ccc(C(=O)c2cn[nH]c2-c2cc(C)ccc2O)cc1,-2,11,-2,-12,-14,·,·,·,·,
CCOc1ccc2nc(C)cc(Nc3ccc4c(c3)OCCO4)c2c1,-3,24,18*,16,-13,-3,-1,-5,31*,
O=C1NC(=O)C(Cc2c[nH]c3ccccc23)N1 (stereo not given),-1,0,-1,0,0,·,·,·,·,
CN(C)C(=O)CSc1nc(-c2ccccc2)nc2c1CCCC2,-1,5,4,-30,-2,·,·,·,·,
COC(=O)C1=C(N)Oc2cc(C)n(CC3CCCO3)c(=O)c2C1c1ccccc1OC (stereo not given),-2,16,-3,-5,-5,·,·,·,·,
c1ccc(-c2nc(NCCCn3ccnc3)c3oc4ccccc4c3n2)cc1,-5,-18,19*,18,-61,-2,-26,-6,35*,
COc1ccc(-c2cc(NCCc3ccncc3)n3ncnc3n2)cc1,-2,29,2,-13,-3,·,·,·,·,
SMILES,IMP-1 inh-1,UBC9 SUMO inh,VIM-2 inhibitor,DNA FID counter-1,NS3 helicase inh,IMP-1 inh-2,VIM-2 FRET ctr,TEM-1 counter,VIM-2 confirm 2,others
CCc1ccc(Nc2n[n+](-c3ccccc3)c(-c3ccc(OCc4ccccc4)cc3)s2)cc1,-2,-91,-3,7,-117,·,·,·,·,
O=C(O)c1cccc(NC(=S)N/N=C/c2ccccc2OCc2ccc(Br)cc2)c1,0,24,73*,-23,42*,-3,67*,-10,35*,NS3 hel confirm=63*;DNA FID counter-2=4
c1ccc(Cn2c3ccccc3c3nnc(SCCN4CCCCC4)nc32)cc1,-2,22,27*,5,-17,-4,1,-9,42*,
COc1ccccc1C(=O)Nc1nnc(SCC(=O)NCc2ccco2)s1,-2,21,46*,-14,4,-2,70*,-6,53*,
COc1cccc(OCC(O)CN2CCC(CN3C(=O)c4cccc5cccc(c45)C3=O)CC2)c1 (stereo not given),-1,16,14*,14,-84,-4,-1,-4,22*,
C(=N\Nc1ncnc2nc[nH]c12)/c1cccs1,-2,-12,0,-1,0,·,·,·,·,
COc1ccccc1/C=C1\CCCC2=C1Nc1nnnn1C2c1ccccc1OC (stereo not given),0,1,-2,-9,4,·,·,·,·,
COc1ccccc1NC(=O)CN1CCCCCC1,0,5,1,-6,-3,·,·,·,·,
CCO/C(C)=C1/SC(=S)NC1=O,3,3,0,0,11,·,·,·,·,
CN1CCN(c2nc(-c3ccccc3O)nc3ccccc23)CC1,-2,-5,14*,29,-13,-2,0,-7,18*,
O=C(CSCc1ccc(Cl)cc1)Nc1ccc(S(=O)(=O)N2CCOCC2)cc1,-4,-6,-2,-8,-15,·,·,·,·,
CCC1(C)Cc2ccccc2C(=S)N1 (stereo not given),-2,4,-3,-3,2,·,·,·,·,
Cc1c(OCC(=O)N2CCC[C@@H]2C(=O)O)ccc2c3c(c(=O)oc12)CCC3,-4,1,36*,-27,24,-3,51*,-10,37*,
CC(=O)N/C(=C\c1ccccc1)C(=O)OCc1cccc(S(=O)(=O)N(C)C)c1,1,-18,1,-24,20,·,·,·,·,

# Assay outcomes deposited in PubChem BioAssay by several laboratories.
